Env fusion inh: HIV envelope-mediated fusion inhibition; inhibition, % at 12.3 µM; 360,000 compounds, 1.1% hits; AID 651610; HeLa-JRFL Env/CEM21 cell fusion, luciferase;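 active = mean replicate inhibition score of at least 50 and every replicate individually at or above 50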
S100A4 inh HTS: S100A4-myosin IIA interaction inhibition; 360,000 compounds, 0.14% hits; S100A4/TAMRA-MyoIIA peptide fluorescence polarization; inhibition, % at 10.7 µM; AID 652163;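 active = mean inhibition of at least 70% across replicates, with every replicate also reaching that level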
Target sequence (P26447 whole entry, looked up): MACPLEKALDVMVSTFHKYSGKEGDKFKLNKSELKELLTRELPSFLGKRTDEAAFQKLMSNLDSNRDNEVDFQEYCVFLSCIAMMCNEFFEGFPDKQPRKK
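Test system: S100A4 monomer protein. Medium: HEPES buffer with Ca2+, pH 7.2. Reagent: fluorescent myosin IIA peptide, 5 nM. Compound dosing: single-point compound testing. Timing: 5 min between mix addition and reading. Benchmarks: DMSO neutral and TFP positive wells.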
FGF22 binding: shifts melting point of recombinant human FGF22. Q9HCT0. recombinant FGF22 thermal shift, SYPRO orange fluorescence; percent of sucrose octasulfate shift, DMSO zero. activity (Tm shift, normalised), % at 9.99 µM. 340,000 compounds, 1.5% hits;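 active = mean Tm shift, scaled 0 neutral to 100 positive control, at about 1.3% or above, every replicate too, limit read from the data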
Target sequence (Q9HCT0 whole entry, looked up): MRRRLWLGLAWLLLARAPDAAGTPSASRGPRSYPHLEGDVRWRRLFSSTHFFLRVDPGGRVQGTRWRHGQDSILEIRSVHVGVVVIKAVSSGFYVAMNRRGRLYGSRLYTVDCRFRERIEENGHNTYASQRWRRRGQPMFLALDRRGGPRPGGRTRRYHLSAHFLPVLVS
E-sel inducer: E-selectin induction on HUVECs | AID 686992 | HUVEC E-selectin immunofluorescence imaging; normalized: neutral wells 0, TNF-alpha wells 100 | activation, % at 7.58 µM | 260,000 compounds, 0.37% hits;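 active = mean E-selectin-positive cell signal at least 10% of the positive control, reached in at least 60% of replicates, without over 20% cell loss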
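Test system: HUVEC; input: 3,000 HUVEC/well; measured by: immunofluorescence imaging; read-out: % PE-positive cells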
CFTR F508del cor: correctors of CFTR F508del function in bronchial epithelial cells | activity (quench increase), % at 7.58 µM | CFBE cells, YFP halide quenching; stimulated with forskolin plus potentiator P3; % fluorescence drop versus neutral controls | 350,000 compounds, 0.36% hits;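 active = mean added fluorescence quench of at least 8% versus neutral control, with both replicates also reaching 8%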;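 note: cells transiently co-express mutant CFTR-F508del with the halide-sensitive YFP; corrector assay measuring rescue of mutant channel to the surface after 24 h compound exposure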
A number is an active result; i = inactive; nt = not tested or not shown; [ ] = remark or other dose. Shown are actives, neighbours in structure and some others; about 2.7% of the full set was active somewhere.

SMILES	Env fusion inh	S100A4 inh HTS	FGF22 binding	E-sel inducer	CFTR F508del cor
CCOC(=O)[C@@H]1[C@H]2COc3ccc(Br)cc3[C@@H]2N2C(=O)N(c3ccc(Cl)cc3)C(=O)[C@@]12C	66.7	i	i	i	i
O=C(Cc1ccncc1)N1CC[C@@H]2[C@H]1c1cc(-c3cccc(F)c3)ccc1N[C@@H]2CO	nt	nt	i	i	i
Cc1ccc(NC(=O)CO/N=C(\N)c2ccccc2)cc1C	nt	i	43	i	i
O=C(CSCCO)Nc1cccc2ccccc12	i	nt	nt	nt	nt
CCN(CC)CCNC(=O)c1cc2c(=O)n(CC)c3ccccc3c2s1	i	i	i	63	i
CCC(=O)Nc1ccc2c(c1)C(=O)N(C)C[C@H](OC)[C@@H](C)CN(C(=O)CC)[C@H](C)CO2	i	nt	nt	i	i
O=C1CC2c3ccccc3C1C1C(=O)N(CCc3ccccc3)C(=O)C21 (configuration not stated)	i	i	43	i	i
COc1ccc(CN(C)C[C@@H]2Oc3c(NC(=O)CCCCCC(=O)Nc4ccccc4N)cccc3C(=O)N([C@@H](C)CO)C[C@H]2C)cc1	nt	i	i	i	i
O=C1CN(C(=O)COC(=O)c2cc(S(=O)(=O)N3CCOCC3)ccc2Cl)c2ccccc2N1	i	i	43.5	i	i
C[C@@H]1CN([C@@H](C)CO)C(=O)Cc2cc(NC(=O)Nc3ccc4c(c3)OCO4)ccc2O[C@H]1CN(C)S(C)(=O)=O	nt	i	nt	i	i
C=CCN1C(=O)C2C3CC(=O)C(c4ccccc43)C2C1=O (configuration not stated)	i	i	i	nt	i
CCC(=O)c1ccc(OCC(=O)NNC(=O)c2cc(C)oc2C)cc1	i	i	i	49	i
C[C@@H]1CN([C@H](C)CO)S(=O)(=O)c2ccc(C#CCN(C)C)cc2O[C@@H]1CN(C)CC1CC1	i	96	i	i	i
Cc1noc(C)c1S(=O)(=O)N(C)C[C@H]1OCCCC[C@H](C)Oc2ccc(NC(=O)Nc3ccc(C(F)(F)F)cc3)cc2C(=O)N([C@H](C)CO)C[C@@H]1C	i	i	i	i	i
COc1ccc2c3c([nH]c2c1)[C@H](CO)N(C(=O)C1CCCCC1)CC31CCN(Cc2nccs2)CC1	nt	i	i	i	i
C[C@H]1CN([C@@H](C)CO)C(=O)Cc2cc(NC(=O)CCC(F)(F)F)ccc2O[C@H]1CN(C)Cc1ccccc1	i	i	i	i	i
COc1cccc(-c2ccc3c(c2)[C@@H]2[C@@H](CCN2C(=O)C2CCCC2)[C@H](CO)N3)c1	nt	i	nt	i	i
CCC(=O)Nc1ccc2c(c1)C(=O)N(C)C[C@@H](OC)[C@H](C)CN(C(=O)CC)[C@@H](C)CO2	59.4[16.7 µM]	i	i	i	i
C[C@@H]1CN([C@@H](C)CO)C(=O)c2cccc(NS(=O)(=O)c3ccc(Cl)cc3)c2O[C@@H]1CN(C)CC1CC1	i	i	i	i	i
COc1ccc(NC(=O)Nc2ccc3c(c2)C(=O)N([C@@H](C)CO)C[C@H](C)[C@@H](CN(C)Cc2ccc(C(F)(F)F)cc2)OCCCC[C@H](C)O3)cc1	i	i	i	i	i
CCNC(=O)/C=C1\NC(C)(C)Cc2c1ccc1ccccc21	nt	i	i	nt	i
O=C(C[C@@H]1CC[C@H](NC(=O)c2cccc(F)c2)[C@@H](CO)O1)NCc1ccccc1	i	i	i	i	i
O=C(C[C@@H]1CC[C@H](NC(=O)c2cccc(F)c2)[C@H](CO)O1)Nc1nccs1	i	i	i	i	i
Cc1cccc(-c2oc3ccc(-c4ccc5c(c4)OCO5)cc3c2-c2ccc(OC3CCCCO3)cc2)c1 (configuration not stated)	i	107	i	i	i
O=C(CSCC(=O)Nc1cccc2ccccc12)Nc1cccc2ccccc12	71	i	i	i	i
SMILES	Env fusion inh	S100A4 inh HTS	FGF22 binding	E-sel inducer	CFTR F508del cor
C[C@@H]1CN([C@H](C)CO)S(=O)(=O)c2ccc(-c3cncnc3)cc2O[C@H]1CN(C)C	i	i	i	i	i
Cc1ccccc1NC(=O)CCC(=O)N/N=C/c1ccc(F)cc1	i	i	43	nt	i
CC(=O)c1cccc(N(C(=O)c2ccco2)C(C(=O)NC2CCCC2)c2ccc(N3CCOCC3)cc2)c1 (configuration not stated)	i	i	43	nt	i
CCc1cc(-c2cnnn2CCc2c[nH]c3ccccc23)ccc1-c1cn(CC(C)C)nn1	i	i	i	i	i
CCCCOCC1CN(CCCC)S(=O)(=O)c2c(Oc3ccc(C)cc3)cccc2O1 (configuration not stated)	65	i	i	i	i
CC=Cc1ccc2n(c1=O)C[C@@H]1[C@@H](CO)[C@H](C(=O)Nc3ccccc3)[C@H]2N1C(=O)CC (mixture of isomers)	nt	i	i	i	i
C[C@@H]1CN([C@H](C)CO)C(=O)c2cc(NC(=O)CCN3CCOCC3)ccc2O[C@@H]1CN(C)Cc1ccc(C(F)(F)F)cc1	i	i	i	178.1	i
COc1cc(C2NCCc3c2[nH]c2ccccc32)ccc1OC(C)C (configuration not stated)	i	i	44	i	i

Assay outcomes (PubChem BioAssay)
